Measurements from ChEMBL document CHEMBL4152211, “Discovery of novel Methylsulfonyl phenyl derivatives as potent human Cyclooxygenase-2 inhibitors with effective anticonvulsant action: Design, synthesis, in-silico, in-vitro and in-vivo evaluation” (Eur J Med Chem, 2018).
Active and inactive are the calls of the source. The calls are words filed in the database; no cut-off is given here.

Columns and labels:
[1] = target: T1, Prostaglandin G/H synthase 2 (Homo sapiens, UniProt P35354); assay: Inhibition of human recombinant COX2 using arachidonic acid as substrate preincubated for 5 mins followed by substrate addition and measured after 2 mins by ADPH probe-based fluorescence assay
T1 sequence (P35354 whole entry): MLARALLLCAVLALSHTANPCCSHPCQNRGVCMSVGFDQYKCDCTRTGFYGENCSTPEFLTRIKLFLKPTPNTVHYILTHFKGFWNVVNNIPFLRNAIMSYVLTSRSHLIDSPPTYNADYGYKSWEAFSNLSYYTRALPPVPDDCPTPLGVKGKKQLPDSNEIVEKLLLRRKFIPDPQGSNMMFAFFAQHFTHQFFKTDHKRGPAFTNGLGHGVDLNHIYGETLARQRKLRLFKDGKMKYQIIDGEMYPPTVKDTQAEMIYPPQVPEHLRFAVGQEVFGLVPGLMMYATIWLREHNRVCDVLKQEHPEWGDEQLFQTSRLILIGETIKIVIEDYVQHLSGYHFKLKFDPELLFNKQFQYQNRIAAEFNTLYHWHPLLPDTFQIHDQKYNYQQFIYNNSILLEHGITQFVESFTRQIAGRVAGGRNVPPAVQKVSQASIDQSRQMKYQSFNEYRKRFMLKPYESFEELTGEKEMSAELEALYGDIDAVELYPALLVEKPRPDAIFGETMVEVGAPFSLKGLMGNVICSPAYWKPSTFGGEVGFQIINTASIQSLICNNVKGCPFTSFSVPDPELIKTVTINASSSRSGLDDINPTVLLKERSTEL
Summary of the method: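 Kit assay in 100 mM Tris-HCl pH 8.0. Enzyme, heme and inhibitor (DMSO stocks) are incubated 5 min at room temperature. ADPH is added, then arachidonic acid starts the reaction. After 2 min, fluorescence is read at ex 535/em 590 nm. Percent inhibition is taken versus the 100% activity well, background wells included. IC50 is derived from percentage inhibition, mean of three independent experiments.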

[2] = system: Mus musculus; assay: Anticonvulsant activity in Swiss albino mouse assessed as protection against subcutaneous pentylenetetrazole-induced seizures at 100 mg/kg, ip administered 0.5 hrs prior to PTZ challenge and measured after 30 mins; format: functional
Summary of the method: (§1)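 Male Swiss Albino mice (25–30 g), 6 per group, dosed i.p. with drugs in sterile saline, then challenged with PTZ 85 mg/kg s.c. (CD97), given at 10 ml/kg, 0.5 h or 4 h later. Each animal is observed singly for seizures. Protection is scored as protected/total animals.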

[3] = system: Mus musculus; assay: Anticonvulsant activity in Swiss albino mouse assessed as protection against subcutaneous pentylenetetrazole-induced seizures at 300 mg/kg, ip administered 0.5 hrs prior to PTZ challenge and measured after 30 mins; format: functional; summary of the method: as §1
[4] = system: Mus musculus; assay: Anticonvulsant activity in Swiss albino mouse assessed as protection against subcutaneous pentylenetetrazole-induced seizures at 30 mg/kg, ip administered 4 hrs prior to PTZ challenge and measured after 30 mins; format: functional; summary of the method: as §1
[5] = system: Mus musculus; assay: Anticonvulsant activity in Swiss albino mouse assessed as protection against subcutaneous pentylenetetrazole-induced seizures at 5 mg/kg, ip administered 2 hrs prior to PTZ challenge and measured after 30 mins; format: functional; settings: in the assay text read “30 mg/kg” for “5 mg/kg”
Summary of the method: (§2)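 Mice get a single i.p. dose, then PTZ 85 mg/kg s.c. at 0.5, 1, 2, 3, 4 or 6 h after dosing. Seizure protection is recorded at each interval as percentage of six Swiss Albino mice protected.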

[6] = system: Mus musculus; assay: Anticonvulsant activity in Swiss albino mouse assessed as protection against subcutaneous pentylenetetrazole-induced seizures at 5 mg/kg, ip administered 1 hr prior to PTZ challenge and measured after 30 mins; format: functional; settings: in the assay text read “30 mg/kg” for “5 mg/kg”; summary of the method: as §2
[7] = system: Mus musculus; assay: Anticonvulsant activity in Swiss albino mouse assessed as protection against subcutaneous pentylenetetrazole-induced seizures at 5 mg/kg, ip administered 3 hrs prior to PTZ challenge and measured after 30 mins; format: functional; settings: in the assay text read “30 mg/kg” for “5 mg/kg”; summary of the method: as §2
[8] = system: Mus musculus; assay: Anticonvulsant activity in Swiss albino mouse assessed as protection against subcutaneous pentylenetetrazole-induced seizures at 5 mg/kg, ip administered 6 hrs prior to PTZ challenge and measured after 30 mins; format: functional; settings: in the assay text read “30 mg/kg” for “5 mg/kg”; summary of the method: as §2
[9] = system: Rattus norvegicus; assay: Antiepileptic activity in rat model of PTZ-induced epileptiogenesis kindling model assessed as decrease of seizure severity at 30 mg/kg, ip measured up to 28 days; format: functional, organism-based
Summary of the method: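 Adult male Wistar rats receive PTZ 40 mg/kg i.p. on alternate days for 28 days plus daily i.p. treatment. After each PTZ injection, rats are observed singly for 45 min and scored on the revised Racine scale (stages to 6). Group mean score per week, ±S.D. Statistics are repeated-measures ANOVA with Tukey's test.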

[10] = system: Rattus norvegicus; assay: Cognitive enhancing effect in ip dosed PTZ-kindled rat assessed as decrease in ratio of second interaction trial to first interaction time by social recognition test (reference value: 0.928 +/- 0.234); format: functional
[11] = system: Rattus norvegicus; assay: Cognitive enhancing effect in ip dosed PTZ-kindled Wistar rat assessed as exploration preference by novel object recognition test (reference value: 5.7%); format: functional
[12] = system: Rattus norvegicus; assay: Anxiolytic activity in ip dosed PTZ-kindled Wistar rat assessed as time spent in light zone by light-dark test (reference value: 3.05 +/- 1.25%); format: functional
[13] = system: Rattus norvegicus; assay: Anxiolytic activity in ip dosed PTZ-kindled Wistar rat assessed as time spent in dark zone by light-dark test (reference value: 96.9 +/- 1.25%); format: functional
[14] = system: Rattus norvegicus; assay: Toxicity in Wistar rat assessed as hemoglobin level at 200 mg/kg, po for 14 days (reference value: 12.87 +/- 0.6 g/dl); format: organism-based; settings: in vivo, 336 h
[15] = system: Rattus norvegicus; assay: Toxicity in Wistar rat assessed as neutrophil level at 200 mg/kg, po for 14 days (reference value: 17.33 +/- 3.21%); format: organism-based; settings: in vivo, 336 h
[16] = system: Rattus norvegicus; assay: Toxicity in Wistar rat assessed as lymphocyte level at 200 mg/kg, po for 14 days (reference value: 77.33 +/- 2.08%); format: organism-based; settings: in vivo, 336 h
[17] = system: Rattus norvegicus; assay: Toxicity in Wistar rat assessed as basophils level at 200 mg/kg, po for 14 days (reference value: 0 +/0%); format: organism-based; settings: in vivo, 336 h
[18] = system: Rattus norvegicus; assay: Toxicity in Wistar rat assessed as effect on total bilirubin level at 200 mg/kg, po for 14 days; format: organism-based; settings: in vivo, 336 h
Summary of the method: (§3)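 Normal Wistar rats are given 200 mg/kg orally for 14 days, with vehicle-treated controls. Serum liver markers (SGOT, SGPT, ALP, total protein, total bilirubin) and renal markers (urea, creatinine, uric acid) are then measured, mean ± S.D.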

[19] = system: Rattus norvegicus; assay: Toxicity in Wistar rat assessed as effect on SGOT level at 200 mg/kg, po for 14 days; format: organism-based; settings: in vivo, 336 h; summary of the method: as §3
[20] = system: Rattus norvegicus; assay: Toxicity in Wistar rat assessed as effect on alkaline phosphatase level at 200 mg/kg, po for 14 days; format: organism-based; settings: in vivo, 336 h; summary of the method: as §3
[21] = system: Rattus norvegicus; assay: Toxicity in Wistar rat assessed as effect on total protein level at 200 mg/kg, po for 14 days; format: organism-based; settings: in vivo, 336 h; summary of the method: as §3
[22] = system: Rattus norvegicus; assay: Toxicity in Wistar rat assessed as effect on blood urea level at 200 mg/kg, po for 14 days; format: organism-based; settings: in vivo, 336 h; summary of the method: as §3
[23] = system: Rattus norvegicus; assay: Toxicity in Wistar rat assessed as effect on creatinine level at 200 mg/kg, po for 14 days; format: organism-based; settings: in vivo, 336 h; summary of the method: as §3
[24] = system: Rattus norvegicus; assay: Toxicity in Wistar rat assessed as effect on calcium level at 200 mg/kg, po for 14 days; format: organism-based; settings: in vivo, 336 h
[25] = system: Rattus norvegicus; assay: Toxicity in Wistar rat assessed as effect on chloride level at 200 mg/kg, po for 14 days; format: organism-based; settings: in vivo, 336 h

## Cc1ccc(NC(=S)NNC(=O)Nc2ccc(S(C)(=O)=O)cc2)cc1
[1]
  IC50: 2.15 µM
[2]
  Activity: 67%
[3]
  Activity: 83%
[4]
  Activity: 83%
[5]
  Activity: 67%
[6]
  Activity: 67%
[7]
  Activity: 83%
[8]
  Activity: 67%
[9]
  Activity: Active
[10]
  Ratio: 0.561
[11]
  Activity: 3.9%
[12]
  Activity: 13.3%
[13]
  Activity: 86.6%
[14]
  Activity: 14.15 g/dL
[15]
  Activity: 21.5%
[16]
  Activity: 73%
[17]
  Activity: 0.5%
[18]
  Activity: Non-Toxic
[19]
  Activity: Non-Toxic
[20]
  Activity: Non-Toxic
[21]
  Activity: Non-Toxic
[22]
  Activity: Non-Toxic
[23]
  Activity: Non-Toxic
[24]
  Activity: Non-Toxic
[25]
  Activity: Non-Toxic
